From ChEMBL document CHEMBL2346603, “Discovery of potent dipeptidyl peptidase IV inhibitors through pharmacophore hybridization and hit-to-lead optimization” (Bioorg Med Chem, 2013) come the findings set out here.

The nature of data set [1]: Oral bioavailability in Sprague-Dawley rat at 30 mg/kg by LC-MS/MS analysis. It is filed as ADME, organism-based. The following applies: in vivo. Summed up:
(§1)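 Adult male SD rats (n = 4/group) got a single dose of compound in distilled water, orally or by injection. Blood (100–200 µL) was drawn from the orbit at 11 time points over 24 h. Blood drug levels were measured by LC–MS/MS.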

Data set [2] is described as follows: Mean residence time (0 to infinity) in Sprague-Dawley rat blood at 30 mg/kg, po by LC-MS/MS analysis. The following applies: whole blood. The arrangement: dose 30 mg/kg, route oral. The class given is ADME, organism-based. Summed up: as §1
Data set [3] in a line: Apparent volume of distribution in Sprague-Dawley rat blood at 10 mg/kg, iv by LC-MS/MS analysis. The following applies: whole blood, read-out: Vz. The arrangement: dose 10 mg/kg, route intravenous. The class given is ADME, organism-based. Summed up:
as §1

Data set [4] can be described thus: Apparent clearance in Sprague-Dawley rat blood at 10 mg/kg, iv by LC-MS/MS analysis. The class given is ADME, organism-based. The arrangement: dose 10 mg/kg, route intravenous. The following applies: whole blood, read-out: CL(app) (converted). The procedure, abridged:
as §1

The nature of data set [5]: Half life in Sprague-Dawley rat blood at 30 mg/kg, po by LC-MS/MS analysis. Details: dose 30 mg/kg, route oral. It is filed as ADME, organism-based. To be noted: whole blood. The procedure, abridged:
as §1

The nature of data set [6]: AUC (0 to infinity) in Sprague-Dawley rat blood at 30 mg/kg, po by LC-MS/MS analysis. The class given is ADME, organism-based. Details: time infinity, dose 30 mg/kg, route oral. To be noted: whole blood. The procedure, abridged: as §1
For data set [7], the target named is Dipeptidyl peptidase 9 (Homo sapiens) (UniProt Q86TI2). Kind of data set: Inhibition of DPP9 (unknown origin) up to 10 uM. Summed up: (§2)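 Compounds were serially diluted from DMSO into 20 mM Tris pH 7.4, 20 mM KCl, 0.1 mg/mL BSA. Enzyme was pre-incubated with compound for 10 min at ambient temperature. Reaction was started with Gly-Pro-AMC (10 µM final). Fluorescence (ex 400/em 505 nm) was read kinetically for 5–10 min or at a 10 min endpoint.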

The nature of data set [8]: Inhibition of CYP3A (unknown origin) up to 30 uM. To be noted: human. It is filed as ADME.
Data set [9] addresses Dipeptidyl peptidase 8 (Homo sapiens) (UniProt Q6V1X1). Kind of data set: Inhibition of DPP8 (unknown origin) up to 10 uM. The procedure, abridged:
as §2

The term bioavailability denotes dose-corrected exposure relative to a reference, in per cent. Lower therefore signals poor availability. In general, MRT inf refers to the average time that molecules of a dose stay in the body. For orientation: half-life means how long it takes for the measured level to halve. A higher half-life goes with slow loss. One may read the AUC(0-inf) as total exposure, with the tail of the curve extrapolated. The low end stands for low exposure, the high end for high exposure.

Calls of active or inactive are those of the source. No cut-off for these calls is given here.

Chain of Dipeptidyl peptidase 8 (Homo sapiens) (Q6V1X1 whole entry, looked up): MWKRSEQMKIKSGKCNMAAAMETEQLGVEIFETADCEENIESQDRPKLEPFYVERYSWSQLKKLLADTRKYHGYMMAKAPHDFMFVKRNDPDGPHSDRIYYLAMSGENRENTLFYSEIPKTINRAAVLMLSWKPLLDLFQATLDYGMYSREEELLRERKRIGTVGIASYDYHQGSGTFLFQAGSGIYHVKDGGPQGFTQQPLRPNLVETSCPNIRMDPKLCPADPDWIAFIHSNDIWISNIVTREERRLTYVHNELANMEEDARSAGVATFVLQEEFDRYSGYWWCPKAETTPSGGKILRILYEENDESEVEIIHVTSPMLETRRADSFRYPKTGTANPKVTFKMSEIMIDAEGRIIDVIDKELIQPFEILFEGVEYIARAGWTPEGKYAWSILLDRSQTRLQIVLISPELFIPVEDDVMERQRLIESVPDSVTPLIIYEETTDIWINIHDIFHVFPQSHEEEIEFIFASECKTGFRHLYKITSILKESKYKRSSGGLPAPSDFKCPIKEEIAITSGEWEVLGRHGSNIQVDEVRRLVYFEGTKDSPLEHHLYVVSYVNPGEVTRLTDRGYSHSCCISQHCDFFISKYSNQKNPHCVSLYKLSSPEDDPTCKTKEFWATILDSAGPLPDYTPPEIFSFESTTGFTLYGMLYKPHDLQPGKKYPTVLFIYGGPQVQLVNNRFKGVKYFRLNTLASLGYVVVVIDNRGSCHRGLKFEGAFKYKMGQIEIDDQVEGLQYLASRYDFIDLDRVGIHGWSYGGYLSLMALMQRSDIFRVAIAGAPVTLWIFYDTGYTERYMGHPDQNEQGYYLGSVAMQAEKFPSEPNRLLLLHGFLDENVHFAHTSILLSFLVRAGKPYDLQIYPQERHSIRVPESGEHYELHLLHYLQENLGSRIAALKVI
Chain of Dipeptidyl peptidase 9 (Homo sapiens) (Q86TI2 2-863 limits assumed): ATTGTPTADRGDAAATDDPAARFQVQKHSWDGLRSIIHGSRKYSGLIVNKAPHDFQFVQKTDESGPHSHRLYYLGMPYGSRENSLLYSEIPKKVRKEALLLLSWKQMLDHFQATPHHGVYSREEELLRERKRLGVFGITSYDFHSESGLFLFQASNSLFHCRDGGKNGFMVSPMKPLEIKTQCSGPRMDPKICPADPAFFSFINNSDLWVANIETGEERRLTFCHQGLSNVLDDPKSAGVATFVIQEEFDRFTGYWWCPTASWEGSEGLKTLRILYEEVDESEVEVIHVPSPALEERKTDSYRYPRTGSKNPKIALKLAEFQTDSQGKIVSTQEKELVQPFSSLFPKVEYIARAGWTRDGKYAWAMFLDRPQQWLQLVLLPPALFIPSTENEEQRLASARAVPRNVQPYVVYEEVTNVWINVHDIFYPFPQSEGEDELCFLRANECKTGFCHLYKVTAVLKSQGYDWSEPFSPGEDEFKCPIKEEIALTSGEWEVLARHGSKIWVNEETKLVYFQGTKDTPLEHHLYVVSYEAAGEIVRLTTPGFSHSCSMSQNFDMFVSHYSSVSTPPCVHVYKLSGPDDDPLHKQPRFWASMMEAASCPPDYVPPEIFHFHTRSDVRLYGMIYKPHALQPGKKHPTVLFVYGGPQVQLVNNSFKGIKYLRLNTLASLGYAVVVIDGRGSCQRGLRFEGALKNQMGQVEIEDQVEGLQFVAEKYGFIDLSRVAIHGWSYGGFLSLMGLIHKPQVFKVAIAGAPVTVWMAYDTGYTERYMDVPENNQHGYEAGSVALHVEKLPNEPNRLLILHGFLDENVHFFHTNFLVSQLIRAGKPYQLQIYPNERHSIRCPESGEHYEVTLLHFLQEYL

In data set [1], `CC#CCn1c(N2CCC[C@@H](N)C2)nc2ccn(Cc3nc(C)c4ccccc4n3)c2c1=O` came in with a bioavailability of 82.9%. Besides, in data set [2], the MRT inf turned out to be 8.3 h. In [3], the Vd came to 4 L/kg. For the same molecule, the clearance in data set [4] was 16.7 mL/min/kg. In data set [5], this molecule showed a half-life of 4.9 h. The molecule further had an AUC(0-inf) in [6] of 25300 ng·h/mL. Besides, the inhibition result in [7] and in [9] was “inactive” each time. In addition, the “inhibition (INH)” value in data set [8] is reported as “Not Active”.
As for `N#Cc1ccccc1Cn1c(N2CCC[C@@H](N)C2)nc2c(Br)c[nH]c2c1=O`, the bioavailability in data set [1] stood at 41%. In data set [5], this molecule gave a half-life of 2 h.
